Measurements: ChEMBL document CHEMBL1131624, “Inhibitors of acyl-CoA:cholesterol O-acyltransferase. 2. Identification and structure-activity relationships of a novel series of N-alkyl-N-(heteroaryl-substituted benzyl)-N'-arylureas” (J Med Chem, 1998)
Activity calls are given as the source filed them. The rule behind the calls is not given here.

Columns and labels:
[1] = target: T1, Sterol O-acyltransferase, Soat (Rattus norvegicus) (UniProt Q7TQM4+O70536); test: Effective dose to reduce plasma total cholesterol level by 50% of the control value in cholesterol fed rats; format: functional
Method in brief: (§1)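 Cholesterol-fed rats given compound orally as a dietary admixture in a cholesterol-enriched diet. Plasma total cholesterol compared with control and reported as percent reduction at the dose, or as ED50, the dose reducing plasma total cholesterol by 50% of the control value.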

O-acyltransferase = O-acyltransferase (Oryctolagus cuniculus, UniProt G1SFD9); test: In vitro inhibitory activity against Acyl coenzyme A:cholesterol acyltransferase (ACAT) in rabbit intestinal microsomes; design: species or system Intestine
Method in brief: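 Enzyme source was mucosal microsomes from small intestine of cholesterol-fed rabbits, incubated with [1-¹⁴C]oleoyl-CoA (Heider method, minor modifications).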

Rattus norvegicus [2] = test: Compound was evaluated for percent reduction in total cholesterol level at >0.32 mg/kg; format: functional; method in brief: as §1
Rattus norvegicus [3] = test: Effective dose to reduce plasma total cholesterol level by 50% of the control in cholesterol fed rats when administered by gavage in PEG400 as a vehicle; format: functional; conditions: po
Method in brief: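 Rats on a cholesterol diet were dosed orally by gavage with compound in PEG400 vehicle. Plasma total cholesterol measured. ED50 is the dose reducing it by 50% of the control value.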

Mus musculus = species: Mus musculus; test: Compound tested for inhibitory activity of foam cell formation in mouse peritoneal macrophages; format: functional
Method in brief: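 Mouse peritoneal macrophages from nonstimulated mice, lavaged with PBS, plated 2 × 10⁶ cells/mL, adhered 2 h, then 18 h in 10% FBS-DMEM. Incubated 4 h at 37 °C with 0.2 mmol/L [1-¹⁴C]oleate–BSA, 30 µg/mL acetylated human LDL and compound (0.1% DMSO). Lipids extracted, TLC-separated, and cholesteryl [¹⁴C]oleate counted. Cell protein also measured. IC50 in nM.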

Rattus norvegicus [4] = species: Rattus norvegicus; test: Effective dose to reduce plasma total cholesterol level by 50% of the control in cholesterol fed rats; format: functional; method in brief: as §1
Rattus norvegicus [5] = test: Compound was evaluated for percent reduction in total cholesterol level at >1 mg/kg; inactive; format: functional, organism-based; method in brief: as §1
Rattus norvegicus [6] = test: Compound was evaluated for percent reduction in total cholesterol level at >0.1 mg/kg; Inactive; format: functional, organism-based; method in brief: as §1
Rattus norvegicus [7] = test: Compound was evaluated for percent reduction in total cholesterol level at >0.32 mg/kg; Inactive; format: functional, organism-based; method in brief: as §1
[8] = target: T1, Sterol O-acyltransferase, Soat (Rattus norvegicus); test: Percentage reduction in total cholesterol level at <1 mg/kg; format: functional, organism-based; method in brief: as §1

O-acyltransferase, sequence (G1SFD9 1-524): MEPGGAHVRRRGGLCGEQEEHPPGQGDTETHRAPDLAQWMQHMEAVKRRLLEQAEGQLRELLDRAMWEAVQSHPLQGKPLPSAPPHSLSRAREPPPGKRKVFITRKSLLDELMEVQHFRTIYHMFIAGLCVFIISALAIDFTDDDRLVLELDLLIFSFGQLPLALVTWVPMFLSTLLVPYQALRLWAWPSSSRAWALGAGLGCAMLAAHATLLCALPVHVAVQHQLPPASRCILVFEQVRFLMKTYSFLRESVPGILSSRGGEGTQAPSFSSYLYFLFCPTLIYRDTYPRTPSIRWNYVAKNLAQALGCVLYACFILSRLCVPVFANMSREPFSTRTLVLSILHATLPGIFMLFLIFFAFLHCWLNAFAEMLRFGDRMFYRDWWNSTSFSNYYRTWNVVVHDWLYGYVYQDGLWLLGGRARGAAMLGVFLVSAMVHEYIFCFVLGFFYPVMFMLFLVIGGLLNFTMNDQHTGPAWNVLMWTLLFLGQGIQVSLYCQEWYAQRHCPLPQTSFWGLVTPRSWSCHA

| SMILES | ED50 [1] [mg/kg] | IC50 (O-acyltransferase) [nM] | other results |
| --- | --- | --- | --- |
| CSc1cc(C)nc(SC)c1NC(=O)N(Cc1cccc(-c2cc[nH]n2)c1)C1CCCCCC1 | > 0.32 | 260 | Reduction (Rattus norvegicus [2]): 24% |
| O=C(Nc1c(F)cc(F)cc1F)N(Cc1cccc(-c2cc[nH]n2)c1)C1CCCCCC1 | 0.062 | 22 | ED50 (Rattus norvegicus [3]): 0.79 mg/kg; IC50 (Mus musculus): 580 nM |
| Cc1cc(C)c(NC(=O)N(Cc2c[nH]c(-c3ccccc3)n2)C2CCCCCC2)c(C)c1 | > 1 | 750 | Reduction (Rattus norvegicus [5]): inactive |
| CSc1cc(C)nc(SC)c1NC(=O)N(Cc1ccccc1)Cc1ccc(-c2ccn(C)n2)cc1 | > 0.32 | 29 | Reduction (Rattus norvegicus [6]): inactive |
| Cc1cc(C)c(NC(=O)N(Cc2ccc(-c3ccn(C)n3)cc2)C2CCCCCC2)c(C)c1 | < 1 | 44 | ED50 (Rattus norvegicus [4]): > 0.32 mg/kg; Reduction (Rattus norvegicus [7]): inactive; Reduction [8]: 88% |

More lines, in order of falling IC50 (O-acyltransferase), values ahead:

| ED50 [1] [mg/kg] | IC50 (O-acyltransferase) [nM] | SMILES | other results |
| --- | --- | --- | --- |
| > 0.32 | 27 | Cc1cc(C)c(NC(=O)N(Cc2ccc(-c3nnc(C)o3)cc2)C2CCCCCC2)c(C)c1 | Reduction (Rattus norvegicus [2]): 37% |
|  | 24 | Cc1cc(C)c(NC(=O)N(Cc2ccc(-c3ccccc3)cc2)C2CCCCCC2)c(C)c1 | ED50 (Rattus norvegicus [4]): 0.29 mg/kg |
